Results reported in paper PMC6847114 (Nucleic Acids Research, 2019).

Key:
[1] = ref [53],[54]; cited from earlier work
HeLa cells = format: cell-based; details: Ru 100 μM + HCPs 300 μM; for Nuclear uptake of [Ru(bpy)2(dppz)]^2+ in full medium: full medium containing serum, CLSM
[2] = ref [52]; cited from earlier work
[3] = n-Octanol/aqueous partitioning; format: physicochemical; details: n-octanol / Tris–HCl buffer 10 mM pH 7.4, Ru 100 μM
Summary of the method: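 Shake-flask partitioning of the Ru complex between n-octanol and aqueous Tris–HCl (10 mM, pH 7.4), run with or without highly chlorinated phenols (penta-, tetra- or trichlorophenols) at different Ru:phenol ratios. The complex was quantified in each phase by UV-vis absorbance. Ion-pair lipophilicity is reported as n-octanol-phase absorption intensity at Ru/phenol 1:10, multiplied by 10.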

## Oc1cc(Cl)c(Cl)c(Cl)c1Cl [2,3,4,5-TeCP, 2,3,4,5-tetrachlorophenol]
[1]
  pKa: 5.64
HeLa cells
  Nuclear uptake of [Ru(bpy)2(dppz)]^2+ in full medium: facilitated
HeLa cells; serum-free medium, flow cytometry and CLSM
  Cellular and nuclear uptake of [Ru(bpy)2(dppz)]^2+ by luminescence: most effective
[2]
  log Kow: 4.95
[3]
  Lipophilicity of the ion-pairing complex formed with [Ru(bpy)2(dppz)]Cl2: least hydrophobic

## Oc1c(Cl)c(Cl)c(Cl)c(Cl)c1Cl [PCP, pentachlorophenol]
HeLa cells
  Nuclear uptake of [Ru(bpy)2(dppz)]^2+ in full medium: facilitated
[2]
  log Kow: 5.01
[3]
  Lipophilicity of the ion-pairing complex formed with [Ru(bpy)2(dppz)]Cl2: most lipophilic
